Laboratory results as given in ChEMBL document CHEMBL2412964, “Discovery of novel tetrahydro-pyrazolo [4,3-c] pyridines for the treatment of neuropathic pain: synthesis and neuropharmacology” (Eur J Med Chem, 2013).

Legend:
Rattus norvegicus [1] = assay: Antinociceptive activity in Wistar rat chronic constriction injury model assessed as reversal of tactile allodynia at 100 mg/kg, ip after 30 mins (reference value: 3.4 +/- 0.8%); assay type: functional; conditions: route intraperitoneal
Rattus norvegicus [2] = assay: Antinociceptive activity in Wistar rat partial sciatic nerve ligation model assessed as reversal of cold allodynia at 100 mg/kg, ip after 60 mins (reference value: 2.5 +/- 0.3%); assay type: functional; conditions: route intraperitoneal
Rattus norvegicus [3] = assay: Antinociceptive activity in Wistar rat chronic constriction injury model assessed as reversal of spontaneous pain response at 100 mg/kg, ip after 120 mins (reference value: 4.5 +/- 0.2%); assay type: functional; conditions: route intraperitoneal
Rattus norvegicus [4] = assay: Antinociceptive activity in Wistar rat partial sciatic nerve ligation model assessed as reversal of tactile allodynia at 100 mg/kg, ip after 60 mins (reference value: 12.5 +/- 1.2%); assay type: functional; conditions: route intraperitoneal
Rattus norvegicus [5] = assay: Antinociceptive activity in Wistar rat partial sciatic nerve ligation model assessed as reversal of cold allodynia at 100 mg/kg, ip after 120 mins (reference value: 1.5 +/- 0.5%); assay type: functional; conditions: route intraperitoneal
Rattus norvegicus [6] = assay: Antinociceptive activity in Wistar rat partial sciatic nerve ligation model assessed as reversal of mechanical allodynia at 100 mg/kg, ip after 120 mins (reference value: 2.9 +/- 0.3%); assay type: functional; conditions: route intraperitoneal
Rattus norvegicus [7] = assay: Antinociceptive activity in Wistar rat chronic constriction injury model assessed as reversal of mechanical allodynia at 100 mg/kg, ip after 120 mins (reference value: 5.3 +/- 0.5%); assay type: functional; conditions: route intraperitoneal
Rattus norvegicus [8] = assay: Antinociceptive activity in Wistar rat chronic constriction injury model assessed as reversal of spontaneous pain response at 100 mg/kg, ip after 60 mins (reference value: 4.6 +/- 0.6%); assay type: functional; conditions: route intraperitoneal
Rattus norvegicus [9] = assay: Antinociceptive activity in Wistar rat chronic constriction injury model assessed as reversal of cold allodynia at 100 mg/kg, ip after 60 mins (reference value: 6.3 +/- 1.9%); assay type: functional; conditions: route intraperitoneal
Rattus norvegicus [10] = assay: Antinociceptive activity in Wistar rat partial sciatic nerve ligation model assessed as reversal of mechanical allodynia at 100 mg/kg, ip after 60 mins (reference value: 2.8 +/- 0.3%); assay type: functional; conditions: route intraperitoneal
Rattus norvegicus [11] = assay: Antinociceptive activity in Wistar rat chronic constriction injury model assessed as reversal of spontaneous pain response at 100 mg/kg, ip after 30 mins (reference value: 8.9 +/- 4.6%); assay type: functional; conditions: route intraperitoneal
Rattus norvegicus [12] = assay: Antinociceptive activity in Wistar rat partial sciatic nerve ligation model assessed as reversal of spontaneous pain response at 100 mg/kg, ip after 120 mins (reference value: 1.2 +/- 0.1%); assay type: functional; conditions: route intraperitoneal
Rattus norvegicus [13] = assay: Antinociceptive activity in Wistar rat partial sciatic nerve ligation model assessed as reversal of spontaneous pain response at 100 mg/kg, ip after 30 mins (reference value: 3.2 +/- 0.3%); assay type: functional; conditions: route intraperitoneal
Rattus norvegicus [14] = assay: Antinociceptive activity in Wistar rat chronic constriction injury model assessed as reversal of tactile allodynia at 100 mg/kg, ip after 60 mins (reference value: 1.3 +/- 0.3%); assay type: functional; conditions: route intraperitoneal
Rattus norvegicus [15] = assay: Antinociceptive activity in Wistar rat chronic constriction injury model assessed as reversal of cold allodynia at 100 mg/kg, ip after 30 mins (reference value: 0.6 +/- 2.7%); assay type: functional; conditions: route intraperitoneal
Rattus norvegicus [16] = assay: Antinociceptive activity in Wistar rat partial sciatic nerve ligation model assessed as reversal of tactile allodynia at 100 mg/kg, ip after 120 mins relative to control; assay type: functional; conditions: route intraperitoneal
Rattus norvegicus [17] = assay: Antinociceptive activity in Wistar rat partial sciatic nerve ligation model assessed as reversal of tactile allodynia at 100 mg/kg, ip after 30 mins (reference value: 7.7 +/- 0.7%); assay type: functional; conditions: route intraperitoneal
Rattus norvegicus [18] = assay: Antinociceptive activity in Wistar rat partial sciatic nerve ligation model assessed as reversal of mechanical allodynia at 100 mg/kg, ip after 30 mins (reference value: 2.9 +/- 0.3%); assay type: functional; conditions: route intraperitoneal
Rattus norvegicus [19] = assay: Antinociceptive activity in Wistar rat chronic constriction injury model assessed as reversal of cold allodynia at 100 mg/kg, ip after 120 mins (reference value: 5.4 +/- 1.9%); assay type: functional; conditions: route intraperitoneal
Rattus norvegicus [20] = assay: Antinociceptive activity in Wistar rat chronic constriction injury model assessed as reversal of mechanical allodynia at 100 mg/kg, ip after 60 mins (reference value: 4.9 +/- 1.0%); assay type: functional; conditions: route intraperitoneal
Mus musculus [21] = assay: Antinociceptive activity in Swiss albino mouse assessed as inhibition of acetic acid-induced writhing at 100 mg/kg administered 30 mins prior to acetic acid-challenge measured for 30 mins relative to control; assay type: functional
In short: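 Swiss albino mice (20–25 g, either sex); writhing induced by i.p. 0.1 mL of 2.0% v/v acetic acid given half an hour after test compound dosing.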

Mus musculus [22] = assay: Antinociceptive activity in Swiss albino mouse assessed as inhibition of formalin-induced flinching at 100 mg/kg administered 30 mins prior to test measured up to 5 mins relative to control; assay type: functional
Mus musculus [23] = species on record: Mus musculus; assay: Neurotoxicity in Swiss albino mouse assessed as minimal motor impairment after 4 hrs by rotarod test; assay type: toxicity, organism-based; conditions: in vivo
In short: (§1)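 Mice, either sex, 20-25 g, dosed at 30, 100 and 300 mg/kg. Minimal motor impairment was scored on the rotarod at 0.5 and 4.0 h. Value reported is the minimum dose showing the effect in half or more of three mice per group.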

Mus musculus [24] = species on record: Mus musculus; assay: Neurotoxicity in Swiss albino mouse assessed as minimal motor impairment after 0.5 hrs by rotarod test; assay type: toxicity, organism-based; conditions: in vivo; in short: as §1
Mus musculus [25] = assay: Antinociceptive activity in Swiss albino mouse assessed as inhibition of formalin-induced flinching at 100 mg/kg administered 30 mins prior to test measured for 10 to 30 mins relative to control; assay type: functional
Rattus norvegicus [26] = assay: Antinociceptive activity in Wistar rat partial sciatic nerve ligation model assessed as reversal of spontaneous pain response at 100 mg/kg, ip after 60 mins (reference value: 2.9 +/- 0.3%); assay type: functional; conditions: route intraperitoneal
Rattus norvegicus [27] = assay: Antinociceptive activity in Wistar rat chronic constriction injury model assessed as reversal of mechanical allodynia at 100 mg/kg, ip after 30 mins (reference value: 4.7 +/- 2.1%); assay type: functional; conditions: route intraperitoneal
Rattus norvegicus [28] = assay: Antinociceptive activity in Wistar rat partial sciatic nerve ligation model assessed as reversal of cold allodynia at 100 mg/kg, ip after 30 mins (reference value: 4.1 +/- 1.0%); assay type: functional; conditions: route intraperitoneal
Rattus norvegicus [29] = assay: Antinociceptive activity in Wistar rat chronic constriction injury model assessed as reversal of tactile allodynia at 100 mg/kg, ip after 120 mins (reference value: 4.1 +/- 2.1%); assay type: functional; conditions: route intraperitoneal
Mus musculus [30] = assay: Neurotoxicity in Swiss albino mouse assessed as minimal motor impairment at 300 mg/kg after 4 hrs by rotarod test; assay type: toxicity, organism-based; design: dose 300 mg/kg; conditions: in vivo
In short: (§2)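 Swiss albino mice of either sex, 20-25 g, dosed at 30, 100 and 300 mg/kg, three per group. Minimal motor impairment scored by rotarod at 0.5 and 4.0 h after dosing. Reported value is the lowest dose giving impairment in half or more of the mice.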

Mus musculus [31] = assay: Neurotoxicity in Swiss albino mouse assessed as minimal motor impairment at 300 mg/kg after 0.5 hrs by rotarod test; assay type: toxicity, organism-based; design: dose 300 mg/kg; conditions: in vivo; in short: as §2

Compound	Activity (Rattus norvegicus [1])	Activity (Rattus norvegicus [2])	Activity (Rattus norvegicus [3])	Activity (Rattus norvegicus [4])	Activity (Rattus norvegicus [5])	Activity (Rattus norvegicus [6])	Activity (Rattus norvegicus [7])	Activity (Rattus norvegicus [8])	Activity (Rattus norvegicus [9])	Activity (Rattus norvegicus [10])	Activity (Rattus norvegicus [11])	Activity (Rattus norvegicus [12])	Activity (Rattus norvegicus [13])	Activity (Rattus norvegicus [14])	Activity (Rattus norvegicus [15])	Activity (Rattus norvegicus [16])	Activity (Rattus norvegicus [17])	Activity (Rattus norvegicus [18])	Activity (Rattus norvegicus [19])	Activity (Rattus norvegicus [20])	other results
CCN1CCc2c(c(C(C)(C)C)nn2C(=O)Nc2ccc(F)cc2F)C1	61.2%	64.4%	91.6%	51.7%	40%	43.9%	11.2%	85.9%	64.4%	60.2%	81.6%	56.9%	89.3%	58.3%	64.3%	38.3%	66.7%	60%	40%	72.9%	inhibition in vivo at 100 mg/kg (Mus musculus [21]): 71.9%; inhibition in vivo at 100 mg/kg (Mus musculus [22]): 4.4%; MLD (Mus musculus [23]): 100 mg/kg; MLD (Mus musculus [24]): 100 mg/kg; inhibition in vivo at 100 mg/kg (Mus musculus [25]): 73.4%; Activity (Rattus norvegicus [26]): 65%; Activity (Rattus norvegicus [27]): 70.8%; Activity (Rattus norvegicus [28]): 64.3%; Activity (Rattus norvegicus [29]): 51.7%
CCN1CCc2c(c(C)nn2C(=O)Nc2ccc(C)cc2C)C1	17.2%	14.3%	64.4%	41.9%	38.7%	18.7%	65%	67.5%	37.3%	50.5%	72.9%	5.9%	40.7%	56.6%	54.4%	30.2%	53.3%	63.3%	41.8%	57.5%	inhibition in vivo at 100 mg/kg (Mus musculus [21]): 56.1%; inhibition in vivo at 100 mg/kg (Mus musculus [22]): 7%; MLD (Mus musculus [23]): 300 mg/kg; MLD (Mus musculus [24]): 300 mg/kg; inhibition in vivo at 100 mg/kg (Mus musculus [25]): 16.3%; Activity (Rattus norvegicus [26]): 34.4%; Activity (Rattus norvegicus [27]): 70.8%; Activity (Rattus norvegicus [28]): 60.4%; Activity (Rattus norvegicus [29]): 66.1%
CCN1CCc2c(c(C(C)(C)C)nn2C(=O)Nc2cccc(C(F)(F)F)c2)C1	6.7%	19.1%	75.2%	13%	15%	45.8%	12.1%	65.6%	35%	59.5%	89.5%	19.8%	87.3%	13.7%	55.6%	13%	24.7%	52.8%	9.3%	12.2%	Activity (Mus musculus [30]): Non-toxic; inhibition in vivo at 100 mg/kg (Mus musculus [21]): 61.4%; inhibition in vivo at 100 mg/kg (Mus musculus [22]): 2.6%; Activity (Mus musculus [31]): Non-toxic; inhibition in vivo at 100 mg/kg (Mus musculus [25]): 55.1%; Activity (Rattus norvegicus [26]): 42.2%; Activity (Rattus norvegicus [27]): 3.6%; Activity (Rattus norvegicus [28]): 52.7%; Activity (Rattus norvegicus [29]): 9.9%
CCN1CCc2c(c(C)nn2C(=O)Nc2ccc(Cl)cc2)C1	13.2%	7.9%	27.4%	8.2%	11%	11.3%	8.3%	15%	23%	5%	16.9%	11%	13.6%	8%	15.9%	14.2%	18.1%	17.5%	9.5%	14.6%	Activity (Mus musculus [30]): Non-toxic; inhibition in vivo at 100 mg/kg (Mus musculus [21]): 55.2%; inhibition in vivo at 100 mg/kg (Mus musculus [22]): 1.7%; Activity (Mus musculus [31]): Non-toxic; inhibition in vivo at 100 mg/kg (Mus musculus [25]): 7.5%; Activity (Rattus norvegicus [26]): 12.7%; Activity (Rattus norvegicus [27]): 14.6%; Activity (Rattus norvegicus [28]): 13.2%; Activity (Rattus norvegicus [29]): 19.7%
CCN1CCc2c(c(C)nn2C(=O)Nc2c(C)cccc2C)C1	55%	41.6%	53.7%	46.4%	37.2%	44.4%	26.1%	68.3%	52.6%	69.4%	77.3%	58.4%	70.3%	58%	63.4%	38.3%	18.4%	57.8%	13.4%	73.2%	Activity (Mus musculus [30]): Non-toxic; inhibition in vivo at 100 mg/kg (Mus musculus [21]): 60.5%; inhibition in vivo at 100 mg/kg (Mus musculus [22]): 12.2%; Activity (Mus musculus [31]): Non-toxic; inhibition in vivo at 100 mg/kg (Mus musculus [25]): 78.9%; Activity (Rattus norvegicus [26]): 66.1%; Activity (Rattus norvegicus [27]): 67%; Activity (Rattus norvegicus [28]): 61.3%; Activity (Rattus norvegicus [29]): 65.1%
CCN1CCc2c(c(C(C)(C)C)nn2C(=O)Nc2cc(C)ccc2C)C1	4.5%	12.7%	12.4%	16.7%	9.5%	14.3%	9.1%	19.8%	10.1%	7.1%	21.1%	13.6%	4.9%	9.7%	17.9%	4.5%	36.4%	14.3%	40.5%	18.2%	Activity (Mus musculus [30]): Non-toxic; inhibition in vivo at 100 mg/kg (Mus musculus [21]): 63.1%; inhibition in vivo at 100 mg/kg (Mus musculus [22]): 0%; Activity (Mus musculus [31]): Non-toxic; inhibition in vivo at 100 mg/kg (Mus musculus [25]): 15.7%; Activity (Rattus norvegicus [26]): 14.4%; Activity (Rattus norvegicus [27]): 18.2%; Activity (Rattus norvegicus [28]): 12%; Activity (Rattus norvegicus [29]): 44.7%
